Laboratory results as given in ChEMBL document CHEMBL3271992, “Synthesis of 4-alkyl and 4-(beta-alkylvinyl) derivatives of primaquine as potential antimalarials” (J Med Chem, 1979).
Calls of active or inactive are those of the source. The rule behind the calls is not given here.

Tests used:
Plasmodium berghei [1] = assay: Antimalarial activity against blood schizont stage of Plasmodium berghei infected in mouse assessed as mean survival time at 320 mg/kg (reference value: 6.2 +/- 0.5 days); format: functional
Plasmodium berghei [2] = assay: Antimalarial activity against blood schizont stage of Plasmodium berghei infected in mouse assessed as mean survival time at 20 mg/kg (reference value: 6.2 +/- 0.5 days); format: functional
Plasmodium berghei [3] = assay: Antimalarial activity against blood schizont stage of Plasmodium berghei infected in mouse assessed as mean survival time at 80 mg/kg (reference value: 6.2 +/- 0.5 days); format: functional
Leishmania donovani = assay: Antileishmanial activity against Leishmania donovani infected in hamster; format: functional, organism-based
Plasmodium cynomolgi [4] = assay: Antimalarial activity against Plasmodium cynomolgi infected in rhesus monkey assessed as infection cure at 1 mg/kg administered via stomach tube once daily for 7 days with 2.5 mg of base/kg of chloroquine; format: functional, organism-based; parameters: dose 1 mg/kg
Plasmodium cynomolgi [5] = assay: Antimalarial activity against Plasmodium cynomolgi infected in rhesus monkey assessed as time duration between end of treatment and relapse at 1 mg/kg administered via stomach tube once daily for 7 days with 2.5 mg of base/kg of chloroquine1; format: functional
Plasmodium cynomolgi [6] = assay: Antimalarial activity against Plasmodium cynomolgi infected in rhesus monkey assessed as time duration between end of treatment and relapse at 0.5 mg/kg administered via stomach tube once daily for 7 days with 2.5 mg of base/kg of chloroquine1; format: functional
Plasmodium cynomolgi [7] = assay: Antimalarial activity against Plasmodium cynomolgi infected in rhesus monkey assessed as infection cure at 0.5 mg/kg administered via stomach tube once daily for 7 days with 2.5 mg of base/kg of chloroquine; format: functional, organism-based; parameters: dose 0.5 mg/kg
[8] = tested on: Plasmodium berghei yoelii; assay: Antimalarial activity against sporozoite stage of Plasmodium berghei yoelii infected in mouse assessed as survival at 10 mg/kg, sc after 30 days; format: functional, organism-based; parameters: dose 10 mg/kg
In short: (§1)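 Mice infected with P. berghei yoelii (sporozoite challenge) were dosed on the day of challenge, in groups of five, either orally or subcutaneously at several dose levels. Compound was dissolved or suspended in 0.5% hydroxyethylcellulose–0.1% Tween 80. Prophylactic activity was read as survival of treated mice to 30 days, reported as cures per number treated, with toxic deaths noted.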

[9] = tested on: Plasmodium berghei yoelii; assay: Antimalarial activity against sporozoite stage of Plasmodium berghei yoelii infected in mouse assessed as survival at 2.5 mg/kg, po after 30 days; format: functional, organism-based; parameters: dose 2.5 mg/kg; in short: as §1
Plasmodium cynomolgi [10] = assay: Antimalarial activity against Plasmodium cynomolgi infected in rhesus monkey assessed as infection cure at 0.25 mg/kg administered via stomach tube once daily for 7 days with 2.5 mg of base/kg of chloroquine; format: functional, organism-based; parameters: dose 0.25 mg/kg
Plasmodium cynomolgi [11] = assay: Antimalarial activity against Plasmodium cynomolgi infected in rhesus monkey assessed as time duration between end of treatment and relapse at 0.25 mg/kg administered via stomach tube once daily for 7 days with 2.5 mg of base/kg of chloroquine1; format: functional, organism-based; parameters: dose 0.25 mg/kg
Plasmodium berghei [12] = assay: Antimalarial activity against blood schizont stage of Plasmodium berghei infected in mouse assessed as mean survival time at 160 mg/kg (reference value: 6.2 +/- 0.5 days); format: functional
Plasmodium berghei [13] = assay: Antimalarial activity against blood schizont stage of Plasmodium berghei infected in mouse assessed as mean survival time at 640 mg/kg (reference value: 6.2 +/- 0.5 days); format: functional
Plasmodium berghei [14] = assay: Antimalarial activity against blood schizont stage of Plasmodium berghei infected in mouse assessed as mean survival time at 40 mg/kg (reference value: 6.2 +/- 0.5 days); format: functional
[15] = tested on: Plasmodium berghei yoelii; assay: Antimalarial activity against sporozoite stage of Plasmodium berghei yoelii infected in mouse assessed as survival at 10 mg/kg, po after 30 days; format: functional, organism-based; parameters: dose 10 mg/kg; in short: as §1
[16] = tested on: Plasmodium berghei yoelii; assay: Antimalarial activity against sporozoite stage of Plasmodium berghei yoelii infected in mouse assessed as survival at 160 mg/kg, sc after 30 days; format: functional, organism-based; parameters: dose 160 mg/kg; in short: as §1
Mus musculus [17] = assay: Toxicity in mouse infected with Plasmodium berghei assessed as death at 640 mg/kg after 2 to 5 days; format: organism-based; parameters: dose 640 mg/kg; details: in vivo
Mus musculus [18] = assay: Toxicity in mouse infected with Plasmodium berghei assessed as death at 320 mg/kg after 2 to 5 days; format: organism-based; parameters: dose 320 mg/kg; details: in vivo
[19] = tested on: Plasmodium berghei yoelii; assay: Antimalarial activity against sporozoite stage of Plasmodium berghei yoelii infected in mouse assessed as survival at 2.5 mg/kg, sc after 30 days; format: functional, organism-based; parameters: dose 2.5 mg/kg; in short: as §1

SMILES	Activity (Leishmania donovani)	Activity (Plasmodium cynomolgi [4])	Time (Plasmodium cynomolgi [5]) [days]	Time (Plasmodium cynomolgi [6]) [days]	Activity (Plasmodium cynomolgi [7])	other results
Br.COc1cc(NC(C)CCCN)c2nccc(/C=C/CC3CCCCC3)c2c1 (stereo unspecified)	inactive	–	–	–	–	MSD (Plasmodium berghei [1]): -0.4 days; MSD (Plasmodium berghei [2]): 0.4 days; MSD (Plasmodium berghei [3]): 0.9 days
C/C=C/c1ccnc2c(NC(C)CCCN)cc(OC)cc12.O=C(O)/C=C/C(=O)O (stereo unspecified)	inactive	inactive	18	8	inactive	Activity [8]: inactive
COc1cc(NC(C)CCCN)c2nccc(CCCC3CCCCC3)c2c1.O=C(O)/C=C/C(=O)O (stereo unspecified)	inactive	inactive	8	6	inactive	MSD (Plasmodium berghei [1]): 0.9 days; MSD (Plasmodium berghei [2]): 0.3 days; MSD (Plasmodium berghei [3]): 0.4 days
COc1cc(NC(C)CCCN)c2nccc(CC3CCCCC3)c2c1.O=C(O)/C=C/C(=O)O (stereo unspecified)	inactive	inactive	7	6	inactive	–
C/C=C\c1ccnc2c(NC(C)CCCN)cc(OC)cc12.O=C(O)/C=C/C(=O)O (mixture of isomers)	inactive	inactive	6	6	inactive	Activity [9]: inactive; Activity (Plasmodium cynomolgi [10]): inactive; Activity (Plasmodium cynomolgi [11]): inactive
CCCCc1ccnc2c(NC(C)CCCN)cc(OC)cc12.O=C(O)/C=C/C(=O)O (stereo unspecified)	inactive	inactive	22	5	inactive	Activity [9]: inactive; Activity [8]: inactive
CC/C(C)=C\c1ccnc2c(NC(C)CCCN)cc(OC)cc12 (stereo unspecified)	inactive	–	–	–	–	–
CCCc1ccnc2c(NC(C)CCCN)cc(OC)cc12.O=C(O)/C=C/C(=O)O (stereo unspecified)	inactive	inactive	23	7	inactive	–
COc1cc(NC(C)CCCN)c2nccc(CCC3CCCCC3)c2c1.O=C(O)/C=C/C(=O)O (stereo unspecified)	inactive	–	–	–	–	MSD (Plasmodium berghei [12]): 0.3 days; MSD (Plasmodium berghei [13]): 0.5 days; MSD (Plasmodium berghei [14]): 0.3 days
COc1cc(NC(C)CCCN)c2nccc(C=C(C)C)c2c1 (stereo unspecified)	inactive	–	–	–	–	–
CCC(C)Cc1ccnc2c(NC(C)CCCN)cc(OC)cc12.O=C(O)/C=C/C(=O)O (stereo unspecified)	inactive	inactive	9	7	inactive	–
COc1cc(NC(C)CCCN)c2nccc(/C=C/C3CCCCC3)c2c1 (stereo unspecified)	inactive	–	–	–	–	Activity [15]: inactive; Activity [16]: inactive; Activity [8]: inactive
COc1cc(NC(C)CCCN)c2ncccc2c1 (stereo unspecified) [PRIMAQUINE]	–	–	–	–	–	Activity (Mus musculus [17]): Toxic; MSD (Plasmodium berghei [2]): 4 days; Activity (Mus musculus [18]): Toxic; MSD (Plasmodium berghei [3]): 9.4 days; MSD (Plasmodium berghei [14]): 5 days
CC/C=C/c1ccnc2c(NC(C)CCCN)cc(OC)cc12.O=C(O)/C=C/C(=O)O (stereo unspecified)	inactive	inactive	10	6	inactive	MSD (Plasmodium berghei [1]): 9.5 days; Activity [9]: inactive; Activity [19]: inactive; MSD (Plasmodium berghei [2]): 3.1 days; MSD (Plasmodium berghei [3]): 6.5 days; MSD (Plasmodium berghei [12]): 7.5 days; MSD (Plasmodium berghei [13]): 10.3 days; MSD (Plasmodium berghei [14]): 5.1 days
